T cruzi growth-1 – inhibitors of T. cruzi proliferation; T. cruzi beta-gal in NIH3T3, GalScreen luminescence, 90 h; inhibition, % at 8.34 µM; 5.9% of 77,000 active; AID 624255;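 active = mean inhibition above about 93%, with at least 55% of replicates each passing it, limit read from the data, passing the limit was not always enough; inconclusive = only one of those two conditions holds; inactive = neither condition holds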
IDH1 mut inh – blocks human IDH1 R132H reductase activity. 0.18% of 70,000 active. inhibition, % at 10 µM. O75874. diaphorase/resazurin fluorescence, 60 min; in the data active = inhibition above about 34%; inconclusive = no clear call, values can overlap the other calls; inactive = below about 11%
Target sequence (O75874 whole entry R132H): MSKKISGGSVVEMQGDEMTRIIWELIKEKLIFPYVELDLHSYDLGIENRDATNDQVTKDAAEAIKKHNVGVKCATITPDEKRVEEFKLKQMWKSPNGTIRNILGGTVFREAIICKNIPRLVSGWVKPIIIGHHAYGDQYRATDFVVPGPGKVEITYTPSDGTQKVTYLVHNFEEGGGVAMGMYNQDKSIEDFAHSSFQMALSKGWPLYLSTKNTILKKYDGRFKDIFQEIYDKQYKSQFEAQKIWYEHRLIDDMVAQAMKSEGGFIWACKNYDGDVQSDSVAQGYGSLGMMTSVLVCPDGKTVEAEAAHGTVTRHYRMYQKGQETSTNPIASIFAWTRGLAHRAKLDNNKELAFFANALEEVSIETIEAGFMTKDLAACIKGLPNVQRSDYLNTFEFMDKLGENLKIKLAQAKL
Pf Dd2 growth – blocks growth of Plasmodium falciparum Dd2 parasites. P. falciparum Dd2 growth, SYBR Green, 72 h; hits give low values. 2.3% of 94,000 active. AID 1159554. activity change, % at 10 µM; in the data active = activity change below about -80%; inconclusive = no clear call, values can overlap the other calls
GASC1 inh – blocks human GASC-1 (KDM4C) demethylase activity. inhibition, % at 12.5 µM. AID 720574. Q9H3R0. GST-KDM4C 2-372, H3K9me3 peptide, LANCE TR-FRET. 0.15% of 96,000 active;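 active = mean replicate inhibition above about 25%, with at least 55% of replicates also reaching it, limit read from the data, passing the limit was not always enough; inconclusive = only one of those two conditions met; inactive = neither condition met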
Target sequence (Q9H3R0 2-372 limits assumed): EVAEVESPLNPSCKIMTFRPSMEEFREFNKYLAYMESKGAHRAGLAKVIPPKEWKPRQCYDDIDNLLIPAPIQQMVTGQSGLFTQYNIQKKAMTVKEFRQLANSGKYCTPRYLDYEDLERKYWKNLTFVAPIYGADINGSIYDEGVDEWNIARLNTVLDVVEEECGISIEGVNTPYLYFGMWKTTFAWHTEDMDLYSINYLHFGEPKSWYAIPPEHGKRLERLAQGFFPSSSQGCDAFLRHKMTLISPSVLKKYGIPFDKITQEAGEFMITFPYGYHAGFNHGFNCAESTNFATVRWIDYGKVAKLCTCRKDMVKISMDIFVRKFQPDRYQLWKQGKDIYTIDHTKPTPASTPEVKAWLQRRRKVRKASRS
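System – N-terminal GST-fused human GASC-1 (KDM4C) fragment, residues 2-372 · Input – enzyme final amount 10 nM · Technique – LANCE TR-FRET, Eu antibody, ULight-streptavidin, EDTA, ex 340 nm, em 618/671 nm · Medium – HEPES buffer, pH 7.5, plus ascorbate · Incubation – enzyme reaction 30 min, then detection 60 min, both room temperature · Reagent – H3K9me3 peptide with Fe(II)/2OG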
T cruzi growth-2 – Trypanosoma cruzi proliferation inhibition; shares compounds with T cruzi growth-1; T. cruzi beta-gal in NIH3T3, GalScreen luminescence, 90 h; inhibition, % at 8.35 µM; 72% of 5,600 active; AID 651739;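 active = mean replicate inhibition above about 95% and at least 55% of replicates individually reaching it, limit read from the data; inconclusive = only one of the two criteria is met; inactive = neither criterion is met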
T cruzi growth-3 – inhibitors of T. cruzi proliferation | shares compounds with T cruzi growth-1 | T. cruzi beta-gal in NIH3T3, GalScreen luminescence, 90 h | inhibition, % at 2.09 µM | 21% of 5,600 active | AID 651740;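 active = mean inhibition above about 95%, with at least 55% of replicates also reaching it, limit read from the data; inconclusive = meets just one of the two conditions; inactive = meets neither condition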
NIH3T3 tox – kills mouse NIH/3T3 fibroblasts; shares compounds with T cruzi growth-1; NIH/3T3 viability, CellTiter-Glo ATP luminescence, 90 h; cytotoxicity (signal decrease), % at 8.35 µM; 14% of 5,600 active; AID 651742;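 active = mean signal decrease across replicates above about 35% based on untreated-well scatter, with enough replicates individually passing, limit read from the data; inconclusive = no rule stated though some were filed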
3T3 cytotox 2 – cytotoxicity in mouse NIH/3T3 fibroblasts; shares compounds with T cruzi growth-1; NIH/3T3 viability, CellTiter-Glo ATP luminescence, 90 h; inhibition, % at 24.9 µM; 56% of 5,600 active; AID 651744;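 active = mean loss of cell viability signal at or above a set limit, and enough replicates individually reaching it; inconclusive = meets only the mean limit or only the replicate share; inactive = meets neither condition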
Each line names hits and unclear results; the compound was inactive in the other large screens (follow-up assays come after a bar, where shown); ! = a repeat was not active. A selection: hits, their analogues and other compounds. The true share with any hit is near 5.9%.

N#C[C@@H]1[C@H](c2ccccc2-c2ccccc2F)[C@H](CO)N1C(=O)C1CC1	none (no result: T cruzi growth-1, IDH1 mut inh)
CC=Cc1ccc2n(c1=O)C[C@@H]1[C@@H](CO)[C@H](C(=O)Nc3ccc(-c4ccccc4)cc3)N(CCC)[C@H]21 (mixture of isomers)	T cruzi growth-1 103.0 (no result: IDH1 mut inh) | T cruzi growth-2 99.5 | T cruzi growth-3 inactive | NIH3T3 tox inactive | 3T3 cytotox 2 105.6
C[C@@H]1CCCCO[C@@H](CN(C)C(=O)Nc2ccc(F)cc2)[C@H](C)CN([C@H](C)CO)C(=O)c2cc(NC(=O)c3ccccc3)ccc2O1	none (no result: IDH1 mut inh)
C[C@@H]1CN([C@@H](C)CO)S(=O)(=O)c2ccc(C#CC3(O)CCCC3)cc2O[C@H]1CN(C)C(=O)Cc1ccccc1	none
C[C@@H]1CCCCO[C@H](CN(C)S(=O)(=O)c2ccc(Cl)cc2)[C@@H](C)CN([C@@H](C)CO)C(=O)c2cc(NC(=O)Nc3ccc(C(F)(F)F)cc3)ccc2O1	T cruzi growth-1 inconclusive, Pf Dd2 growth -88 (no result: IDH1 mut inh) | T cruzi growth-2 106 | T cruzi growth-3 110 | NIH3T3 tox inactive | 3T3 cytotox 2 34
COc1ccc(NC(=O)N(C)C[C@@H]2Oc3c(NC(=O)Nc4ccccc4)cccc3C(=O)N([C@H](C)CO)C[C@H]2C)cc1	none
COc1ccc(NC(=O)Nc2cccc3c2O[C@@H](CN(C)Cc2ccc(Oc4ccccc4)cc2)[C@H](C)CN([C@@H](C)CO)C3=O)cc1	none (no result: IDH1 mut inh)
COCC#Cc1ccc([C@@H]2[C@H]3CN(Cc4cncnc4)CCCCN3[C@H]2CO)cc1	none (no result: IDH1 mut inh)
CC(C)CC#Cc1ccc2c(c1)O[C@@H](CN(C)Cc1ccccc1F)[C@@H](C)CN([C@@H](C)CO)S2(=O)=O	T cruzi growth-1 127 | T cruzi growth-2 inactive | T cruzi growth-3 112 | NIH3T3 tox inactive | 3T3 cytotox 2 105
C[C@@H]1CN([C@@H](C)CO)C(=O)c2cc(NS(=O)(=O)c3ccc(F)cc3)ccc2O[C@@H](C)CCCCO[C@@H]1CN(C)Cc1ccc2c(c1)OCO2	T cruzi growth-1 118.8 | T cruzi growth-2 106.0 | T cruzi growth-3 inactive | NIH3T3 tox inactive | 3T3 cytotox 2 97.3
N#C[C@H]1[C@@H](c2ccc(-c3ccccc3F)cc2)[C@@H](CO)N1C(=O)C1CC1	T cruzi growth-1 104 | T cruzi growth-2 107 | T cruzi growth-3 inactive | NIH3T3 tox inactive | 3T3 cytotox 2 inconclusive
C[C@@H]1CCCCO[C@@H](CN(C)S(C)(=O)=O)[C@@H](C)CN([C@H](C)CO)C(=O)c2cc(N(C)C)ccc2O1	T cruzi growth-1 101! (no result: IDH1 mut inh) | T cruzi growth-2 inactive | T cruzi growth-3 inactive | NIH3T3 tox inactive | 3T3 cytotox 2 inactive
C[C@@H]1CN([C@@H](C)CO)S(=O)(=O)c2ccc(C3=CCCC3)cc2O[C@@H]1CN(C)Cc1cccnc1	T cruzi growth-1 100 (no result: IDH1 mut inh) | T cruzi growth-2 inconclusive | T cruzi growth-3 inactive | NIH3T3 tox inconclusive | 3T3 cytotox 2 46
C[C@@H]1CN([C@H](C)CO)C(=O)c2cccc(NC(=O)Nc3ccc(C(F)(F)F)cc3)c2O[C@@H]1CN(C)Cc1ccc(Oc2ccccc2)cc1	T cruzi growth-1 120 (no result: IDH1 mut inh) | T cruzi growth-2 97 | T cruzi growth-3 98 | NIH3T3 tox inactive | 3T3 cytotox 2 104
C[C@@H]1CN([C@H](C)CO)C(=O)c2cc(N(C)C)ccc2O[C@@H](C)CCCCO[C@H]1CN(C)S(C)(=O)=O	none (no result: IDH1 mut inh)
C[C@H](CO)N1C[C@H](C)[C@@H](CN(C)Cc2ccc(C(F)(F)F)cc2)Oc2ccc(NC(=O)c3ccncc3)cc2CC1=O	T cruzi growth-1 95.9 | T cruzi growth-2 105.5 | T cruzi growth-3 inactive | NIH3T3 tox inactive | 3T3 cytotox 2 58.8
C[C@H](C(=O)N(C)C[C@H]1OCc2ccccc2-c2ccccc2C(=O)N([C@H](C)CO)C[C@H]1C)c1ccccc1	none (no result: IDH1 mut inh)
O=S(=O)(c1ccccc1F)N1C[C@H]2[C@@H](c3ccccc31)[C@@H](CO)N2Cc1ccc2c(c1)OCO2	T cruzi growth-1 98.7 (no result: IDH1 mut inh) | T cruzi growth-2 103.0 | T cruzi growth-3 100.4 | NIH3T3 tox inactive | 3T3 cytotox 2 inactive
C[C@H](CO)N1C[C@H](C)[C@H](CN(C)Cc2ccc(C(=O)Nc3ccccc3N)cc2)Oc2ccc(NC(=O)CCN3CCOCC3)cc2CC1=O	none (no result: T cruzi growth-1)
C[C@H](CO)N1C[C@H](C)[C@H](CN(C)C(=O)Nc2ccc3c(c2)OCO3)OCCCC[C@H](C)Oc2ccc(NC(=O)NC3CCCCC3)cc2C1=O	T cruzi growth-1 110 | T cruzi growth-2 105 | T cruzi growth-3 inactive | NIH3T3 tox inactive | 3T3 cytotox 2 inactive
CO[C@H]1CN(C)C(=O)c2ccc(NC(=O)c3nc4ccccc4s3)cc2OC[C@@H](C)N(Cc2cccnc2)C[C@H]1C	T cruzi growth-1 inconclusive (no result: IDH1 mut inh) | T cruzi growth-2 105 | T cruzi growth-3 inactive | NIH3T3 tox inactive | 3T3 cytotox 2 59
C[C@H]1CN([C@@H](C)CO)C(=O)c2cc(NC(=O)Cn3cnnn3)ccc2O[C@@H]1CN(C)C(=O)Nc1ccc2c(c1)OCO2	none
COc1ccc(S(=O)(=O)N2C[C@H](O)COC[C@H]3O[C@H](CC(=O)NCCCN4CCOCC4)CC[C@@H]32)cc1	none (no result: IDH1 mut inh)
CCCNC(=O)C[C@H]1CC[C@H]2[C@@H](COc3ccc(NC(=O)C4CCCC4)cc3C(=O)N2C)O1	none (no result: T cruzi growth-1, IDH1 mut inh)
COc1ccc(NC(=O)Nc2ccc3c(c2)[C@@H]2C[C@H](CC(=O)NCc4ccc5c(c4)OCO5)O[C@H](CO)[C@@H]2O3)cc1	T cruzi growth-1 102.1 | T cruzi growth-2 inactive | T cruzi growth-3 inactive | NIH3T3 tox inactive | 3T3 cytotox 2 inactive
O=C(c1ccc(F)cc1)N1CCCCN2[C@H](C1)[C@H](c1ccc(-c3ccc(F)cc3)cc1)[C@@H]2CO	none (no result: IDH1 mut inh, GASC1 inh)
Cc1ccc(-c2ccc([C@@H]3[C@H](CO)N4CCCCN(S(=O)(=O)c5cccc(C)c5)C[C@@H]34)cc2)cc1	T cruzi growth-1 108 (no result: IDH1 mut inh, GASC1 inh) | T cruzi growth-2 inconclusive | T cruzi growth-3 98 | NIH3T3 tox inactive | 3T3 cytotox 2 104
CN(C)CC(=O)N1CCCCN2[C@H](CO)[C@@H](c3ccc(-c4cccnc4)cc3)[C@H]2C1	none (no result: IDH1 mut inh)
COC(=O)C[C@H]1CC[C@H]2[C@H](COc3ccc(NC(=O)Nc4cccc(Cl)c4)cc3C(=O)N2C)O1	T cruzi growth-1 100.7 (no result: IDH1 mut inh) | T cruzi growth-2 103.2 | T cruzi growth-3 inconclusive | NIH3T3 tox inconclusive | 3T3 cytotox 2 45.8
C/C=C/c1ccc([C@H]2[C@@H](CO)N3CCCCN(C)C[C@H]23)cc1	none (no result: IDH1 mut inh)
O=C(Cc1ccccc1)N1CC[C@H]2[C@H](CO)Nc3ccc(-c4cccc(F)c4)cc3[C@H]21	none (no result: IDH1 mut inh)
C/C=C/c1ccc([C@@H]2[C@@H](CO)N(C(C)=O)[C@@H]2CNC(=O)CC2CC2)cc1	T cruzi growth-1 inconclusive (no result: IDH1 mut inh) | T cruzi growth-2 inactive | T cruzi growth-3 inactive | NIH3T3 tox inactive | 3T3 cytotox 2 inactive

Screens as filed in PubChem.
